Experimental data published in ChEMBL document CHEMBL3994599, “Pallidopenillines: Polyketides from the Alga-Derived Fungus Penicillium thomii Maire KMM 4675” (J Nat Prod, 2016).
The source made the active and inactive calls. The calls are words filed in the database; no cut-off is given here.

Legend:
[1] = test system: MEL28; assay: Cytotoxicity against human MEL28 cells assessed as reduction in cell viability up to 100 uM after 24 to 72 hrs by MTT assay; type: functional, cell-based
[2] = test system: RAW264.7; assay: Inhibition of ROS generation in mouse RAW264.7 cells at 10 uM after 24 hrs by H2DCF-DA staining based fluorescence assay relative to control; type: functional; settings: RAW264.7, 24 h
Procedure, shortened: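 RAW 264.7 murine macrophages were stimulated with lipopolysaccharide (LPS), and compounds were tested at 10 μM. ROS levels were expressed as percent change relative to control cells treated with LPS alone. Significance was reported as p values.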

[3] = test system: HCT-116; assay: Cytotoxicity against human HCT116 cells assessed as reduction in cell viability up to 100 uM after 24 to 72 hrs by MTT assay; type: functional, cell-based
[4] = test system: CWR22R; assay: Cytotoxicity against human 22Rv1 cells assessed as inhibition of colony formation at 1 uM relative to control; type: functional
Procedure, shortened: (§1)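 Soft agar method: 22Rv1 human prostate cancer cells were grown in soft agar with compound. Colony formation and growth were compared with untreated control.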

[5] = test system: CWR22R; assay: Cytotoxicity against human 22Rv1 cells assessed as reduction in cell viability up to 72 hrs by MTT assay; type: functional, cell-based; settings: 22Rv1, 72 h
[6] = test system: CWR22R; assay: Cytotoxicity against human 22Rv1 cells assessed as inhibition of colony formation at 2 uM relative to control; type: functional; procedure, shortened: as §1

Structure (SMILES)	Activity [1]	inhibition at 10 µM [2]	Activity [3]	inhibition at 1 µM [4]	IC50 [5]	inhibition at 2 µM [6]
CC(=O)OCCC(=O)[C@@H]1[C@H]2CC[C@H](CO)C[C@@H]2C=C[C@@]1(C)O	inactive	27%	inactive			
CC(=O)OCCC(=O)[C@H]1C(C)=C[C@@H](O)[C@H]2[C@H](O)[C@@H](C)CC[C@H]12		36%		40%	9.8 µM	
CC(=O)OC[C@H]1CC[C@@H]2[C@@H](C(=O)CCO)[C@](C)(O)C=C[C@H]2C1	inactive		inactive			
CC(=O)OCCC(=O)[C@@H]1[C@H]2CC[C@H](C)[C@@H](O)[C@@H]2[C@H](Cl)[C@@H](O)[C@@]1(C)O		37%				
CC(=O)OCCC(=O)[C@@H]1[C@H]2CC[C@H](C)[C@@H](O)[C@@H]2C=C[C@@]1(C)O	inactive		inactive			40%
C[C@H]1CC[C@H]2[C@@H](C=C[C@@](C)(O)[C@@H]2C(=O)CCO)[C@@H]1O	inactive		inactive			
CC(=O)OCCC(=O)[C@@H]1[C@H]2CC[C@H](COC(C)=O)C[C@@H]2C=C[C@@]1(C)O	inactive		inactive			
